7 molecules from PubChem BioAssay can be followed below.

Assay [1] in a line: inhibitors of TNFa-induced NFkB p65 translocation, primary screen, imaging, HUVEC, MLSMR starter and 10KST1 sets (AID 438;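 active = inhibition above 20% together with a positive visual image hit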;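 also: compound added about 3h40 before a 20 min TNFalpha stimulation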;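 as to inhibition: signal is the nuclear over cytoplasmic p65 intensity ratio per well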). The following applies: HUVEC TNFa-induced p65 nuclear translocation; cell count: measured here: nuclei count (cytotoxicity indicator), at 2.08 µM; inhibition: at 2 µM, stronger effect = higher value, 0% TNFa-plus-vehicle, 100% no-TNFa wells.
The nature of assay [2]: endothelial E-selectin expression blockers – imaging, HUVEC, immunofluorescence, MLSMR starter and 10KST1 sets, primary screen (AID 487;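 active = visually confirmed hit in the image check and inhibition above 20%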;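 as to inhibition: signal is fraction of cell area covered by stained E-selectin grains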;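 as to nuclei count: 100% = median nuclei count of all wells on the same plate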). As to conditions: HUVEC TNFalpha-induced E-selectin immunofluorescence imaging, at 2 µM; inhibition: stronger effect = higher value; nuclei count: measured here: cell number, toxicity.
Assay [3] is described as follows: Primary imaging screen for DUSP6 inhibitors that restore phospho-Erk in transfected HeLa cells, chemical complementation (AID 609;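 active = compounds giving at least 50% inhibition in the cell-based MKP-3 phosphatase rescue imaging test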;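 as to inhibition: phospho-Erk level distribution per well compared with pooled transfected vehicle control wells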). The following applies: HeLa MKP-3 transfected, phospho-Erk imaging KS statistic, at 10 µM, cells stimulated with TPA for 15 min.
Assay [4] has as its target Dual specificity protein phosphatase 6 (Homo sapiens) (UniProt Q16828). Described as above. As to conditions: HeLa MKP-3 transfected, phospho-Erk imaging KS statistic; at 10 µM; stronger effect = higher value; cells stimulated with TPA for 15 min.
For assay [5], the target named is Voltage-gated potassium channel subunit beta-2 (Rattus norvegicus) (UniProt P62483). The experiment in a line: inhibitors of rat Kvbeta2 reductase activity – biochemical, NADPH fluorescence, primary screen (AID 622;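 active = fluorescence slope higher than the sample average by over 3 SD, cut at about -0.22 in these data, passing the limit was not always enough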;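 also: slope of raw intensity against log time taken from 70 to 1610 s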). The following applies: recombinant KvBeta, 4-cyanobenzaldehyde reduction, at 10 µM, stronger effect = higher value.
For assay [6] the target is unchanged. As to the kind of experiment: enhancers of rat Kvbeta2 NADPH turnover – biochemical, NADPH fluorescence, primary screen (AID 623).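 Also: fluorescence intensity change per second fitted from 20 to 320 s.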 As to conditions: Recombinant KvBeta, NADPH fluorescence decrease slope, 10 min; at 10 µM; stronger effect = lower value.
Assay [7] addresses Muscarinic acetylcholine receptor M4 (Homo sapiens) (UniProt P08173). The experiment in a line: M4-linked GIRK flux change, two-sided – cell-based, HEK293 M4/GIRK, thallium flux, BTC-AM, M4 allosteric agonist project, primary screen (AID 625;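 active = fluorescence slope after compound addition differing from the mean of all tested samples at 99.7% confidence, mostly higher but some lower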;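 also: thallium influx through GIRK channels coupled to M4 in HEK293 cells with BTC-AM dye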). As to conditions: at 10 µM, actives lie on both sides. The gist of the method: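 assay system = HEK293 cells with M4 receptor and GIRK channels | medium = pH 7.3 thallium assay buffer | doses = 10 µM final, single point | timing = cells overnight at 37 °C, BTC-AM loading 1 h, reads 2 min total | signal = BTC-AM fluorescence, 1 Hz kinetic reads | read-out = post-addition slope, 15–24 s, of baseline-normalized fluorescence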

Assay [8] in a line: inhibitors of larval lipid processing in zebrafish, primary screen, whole organism, PED6 fluorescence, gall bladder and intestine (AID 686;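 active = a full or partial loss of lipid-probe fluorescence in the fish gall bladder, intestine or both, judged by eye; inactive = no fluorescence loss, or compound toxic to the fish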;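 also: larvae 5 to 7 days old with five fish per well; signal comes from phospholipase A2 cleavage of quenched PED6 carried via bile; overnight exposure to compound and PED6 before scoring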). As to conditions: Zebrafish larvae PED6 lipid processing, fluorescence scoring; screened at 20 µM (by protocol). The gist of the method: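 Also added: quenched phospholipase substrate PED6, 100 nM final, ingested by larvae; System: zebrafish larvae, 5-7 d; Quantity: 5 larvae per well; Compound: 20 µM single dose; Schedule: overnight compound and PED6 incubation; Read-out: visual per-well fluorescence inhibition score; Measured by: By-eye fluorescence microscopy; Medium: E3.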

The nature of assay [9]: loss of swimming-algae plug formation – whole organism, Chlamydomonas reinhardtii, WT vs cilia-less mutant, absorbance, 96-well, primary screen (AID 463189;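 active = inhibition at or above 50% relative to wild type and mutant plate controls; inactive = inhibition below 50%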;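 also: 0% = wild type cc124 cells in DMSO and 100% = ciliumless bld1 mutant cells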). The following applies: Chlamydomonas reinhardtii gravitaxis, OD600 absorbance, 2 days; at 10 µM; stronger effect = higher value.
Where [10] appears, read: measured here: cell density z-score.
Setting [11] is: measured here: nuclear c-Myc green intensity z-score.
The mark [12] stands for this setting: measured here: nuclear pErk red intensity z-score, stronger effect = higher value.

Activity calls are given as the source filed them.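 The calls were made as follows, unless noted: active = NADPH fluorescence slope more negative than the mean of all samples by about 3 SD, 99.7% confidence; inactive = the rest.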

Chain of Muscarinic acetylcholine receptor M4 (Homo sapiens) (P08173 whole entry, looked up): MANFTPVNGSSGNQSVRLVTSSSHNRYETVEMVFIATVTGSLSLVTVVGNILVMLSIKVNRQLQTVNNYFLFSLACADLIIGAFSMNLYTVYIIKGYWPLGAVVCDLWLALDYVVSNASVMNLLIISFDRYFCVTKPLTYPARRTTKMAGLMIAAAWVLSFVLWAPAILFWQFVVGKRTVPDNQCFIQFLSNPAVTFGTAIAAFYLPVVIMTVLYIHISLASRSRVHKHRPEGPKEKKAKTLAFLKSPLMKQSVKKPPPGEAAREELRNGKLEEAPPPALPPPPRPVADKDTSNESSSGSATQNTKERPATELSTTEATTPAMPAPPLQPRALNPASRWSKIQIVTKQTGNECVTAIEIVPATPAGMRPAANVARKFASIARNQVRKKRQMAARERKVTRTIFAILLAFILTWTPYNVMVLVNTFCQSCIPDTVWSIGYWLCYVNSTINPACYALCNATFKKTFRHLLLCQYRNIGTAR
Chain of Dual specificity protein phosphatase 6 (Homo sapiens) (Q16828 whole entry, looked up): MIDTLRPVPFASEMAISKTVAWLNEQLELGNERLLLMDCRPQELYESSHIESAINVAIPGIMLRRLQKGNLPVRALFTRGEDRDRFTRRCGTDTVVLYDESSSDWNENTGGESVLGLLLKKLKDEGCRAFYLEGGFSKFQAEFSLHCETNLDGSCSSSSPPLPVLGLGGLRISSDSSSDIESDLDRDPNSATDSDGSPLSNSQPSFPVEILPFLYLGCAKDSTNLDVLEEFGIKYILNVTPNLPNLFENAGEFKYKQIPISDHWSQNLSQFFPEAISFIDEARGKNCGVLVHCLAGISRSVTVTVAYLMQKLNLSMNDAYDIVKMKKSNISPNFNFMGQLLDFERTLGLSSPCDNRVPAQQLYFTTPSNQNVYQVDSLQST
Chain of Voltage-gated potassium channel subunit beta-2 (Rattus norvegicus) (P62483 whole entry, looked up): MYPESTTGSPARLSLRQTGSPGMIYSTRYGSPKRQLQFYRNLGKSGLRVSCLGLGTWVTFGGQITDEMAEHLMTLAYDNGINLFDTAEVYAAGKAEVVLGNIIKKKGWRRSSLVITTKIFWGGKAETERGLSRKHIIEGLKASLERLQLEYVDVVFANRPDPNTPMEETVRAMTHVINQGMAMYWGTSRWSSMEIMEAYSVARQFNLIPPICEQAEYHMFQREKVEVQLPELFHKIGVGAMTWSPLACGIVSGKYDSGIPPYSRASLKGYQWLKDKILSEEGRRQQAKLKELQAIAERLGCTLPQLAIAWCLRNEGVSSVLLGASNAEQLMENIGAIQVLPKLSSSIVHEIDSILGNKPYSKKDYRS

For `Cc1ccc(S(=O)(=O)N(CC(O)CN2CCOCC2)c2cc(Cl)ccc2Cl)cc1` (stereo unspecified), the cell count in assay [1] came to 597. Besides, the inhibition in assay [1] was -2.7% (inactive); in assay [2], -35% (inactive); in assay [4] it was 7.42% (inactive); in assay [9] it was -2.19% (inactive). This molecule showed a nuclei count in assay [2] of 112%. Further, the z-score in assay [3] (setting [10]) is -0.865; in assay [3] (setting [11]) it was 1.14; in [3] (setting [12]) it was 0.263. Also, the fluorescence slope is -0.403 (inactive) in [5] and 0.00509 (inactive) in assay [7]. Besides, the NADPH fluorescence slope in assay [6] is -2.9e-05 (inactive). The call in [8] was inactive.
Consider `Cc1nn2cnc3sc4c(c3c2nc1=O)CCCC4`, for which, in assay [1], the cell count was determined as 535. For the same molecule, the inhibition was -9.5% (inactive) in assay [1], -186% (inactive) in assay [2], 13.9% (inactive) in assay [4] and 19.9% (inactive) in assay [9]. Moreover, the nuclei count in assay [2] was 145%. Also, the z-score in assay [3] (setting [10]) is 0.522; in [3] (setting [11]), -0.702; in assay [3] (setting [12]) it was -1.01. Besides, the fluorescence slope in [5] was -0.364 (inactive); in [7], 0.00519 (inactive). Also, the NADPH fluorescence slope in assay [6] was -2.5e-05 (inactive). Further, the call in assay [8] was inactive.
For the molecule `COC(=O)c1ccc(C2/C(=C(/O)c3ccc(OC)cc3)C(=O)C(=O)N2Cc2ccco2)cc1` (stereo unspecified), the cell count in [1] came to 603. Moreover, the inhibition is -5.8% (inactive) in [1], -47.8% (inactive) in [2], -4.59% (inactive) in assay [4] and -8.72% (inactive) in [9]. The same molecule had a nuclei count in [2] of 96.4%. For the same molecule, the z-score was -1.62 in assay [3] (setting [10]), 0.429 in assay [3] (setting [11]) and -2.41 in assay [3] (setting [12]). Moreover, the fluorescence slope in assay [5] was -0.4 (inactive); in [7], 0.0058 (inactive). Moreover, the NADPH fluorescence slope in assay [6] was 4.5e-06 (inactive). Also, in [8], the outcome was inactive.
Turning to `COc1ccc(NC(=O)c2c(C)cc(=O)oc2C)c(OC)c1`, the cell count in assay [1] worked out at 631. For the same molecule, the inhibition was 3.2% (inactive) in assay [1], 11.9% (inactive) in assay [2], -7.67% (inactive) in assay [4] and -7.06% (inactive) in [9]. In assay [2], this molecule registered a nuclei count of 111%. The results for the z-score in [3] (setting [10]), in assay [3] (setting [11]) and in [3] (setting [12]) were 0.599, -0.258 and 0.577, respectively. Besides, the figures for the fluorescence slope in assay [5] and in assay [7] were -0.454 (inactive) and 0.00518 (inactive), respectively. Further, the NADPH fluorescence slope in assay [6] is -3.9e-05 (inactive). In addition, the outcome in [8] was inactive.
Turning to `CC(NC(=O)NCc1cccnc1)(C(F)(F)F)C(F)(F)F`, the cell count in [1] is 708. For the same molecule, the inhibition was -13.6% (inactive) in [1], -45% (inactive) in assay [2], -2.09% (inactive) in [4] and 10.1% (inactive) in [9]. This molecule also had a nuclei count in assay [2] of 138%. Also, the figures for the z-score in assay [3] (setting [10]), in [3] (setting [11]) and in [3] (setting [12]) were -0.926, 1.23 and 1.47, respectively. The fluorescence slope in assay [5] is -0.446 (inactive); in assay [7] it was 0.00505 (inactive). Moreover, in assay [6], the NADPH fluorescence slope is -4.7e-05 (inactive). In assay [8], the call was inactive.
As for `CC(O)CNc1nc2c(c(=O)n(C)c(=O)n2C)n1Cc1cccc(C(F)(F)F)c1` (stereo unspecified), the cell count in assay [1] came to 679. In addition, the inhibition in assay [1] was -9.1% (inactive); in [2] it was -182% (inactive); in [4] it was 11.9% (inactive); in [9], 4.09% (inactive). This molecule showed a nuclei count in assay [2] of 176%. Besides, the z-score in [3] (setting [10]) was 0.999; in [3] (setting [11]), -1.51; in [3] (setting [12]) it was -1.36. Besides, the fluorescence slope was -0.511 (inactive) in assay [5] and 0.00932 (inactive) in [7]. For the same molecule, in assay [6], the NADPH fluorescence slope is -5e-05 (inactive). The call in assay [8] was inactive.
Consider `COc1ccc(C2C(C(C)=O)=C(O)C(=O)N2c2nccs2)cc1OC` (stereo unspecified), for which the cell count in assay [1] was 651. The inhibition in assay [1] is -8.9% (inactive); in [2] it was -2.2% (inactive); in assay [4], -7.67% (inactive); in assay [9], -3.88% (inactive). In assay [2], this molecule returned a nuclei count of 87.4%. For the same molecule, the values for the z-score in assay [3] (setting [10]), in assay [3] (setting [11]) and in assay [3] (setting [12]) were -0.646, -0.662 and -0.478, respectively. In addition, the fluorescence slope in assay [5] was -0.5 (inactive); in assay [7] it was 0.00821 (inactive). Further, the NADPH fluorescence slope in assay [6] is -0.000231 (inactive). Also, in assay [8], the result was inactive.

For orientation: inhibition means the relative decrease from the control value, in per cent.
